In ChEMBL document CHEMBL2086252, “Syntheses and evaluation of anticonvulsant activity of novel branched alkyl carbamates” (J Med Chem, 2012):
Active and inactive are the calls of the source. No cut-off for these calls is given here.

Key:
[1] = test system: Rattus norvegicus; experiment: Neurotoxicity in pilocarpine-induced status epilepticus Sprague-Dawley albino rat model assessed as minimal motor impairment at 100 mg/kg, ip after 4 hrs by rotarod test; type: toxicity, organism-based; set-up: dose 100 mg/kg, route intraperitoneal; details: in vivo
[2] = test system: Mus musculus; experiment: Anticonvulsant activity in albino CF1 mouse assessed as protection against subcutaneous metrazol-induced seizures at 300 mg/kg, ip after 0.5 hrs; type: functional, organism-based; set-up: dose 300 mg/kg
Procedure, shortened: (§1)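 Mice dosed ip at 30, 100 or 300 mg/kg, then tested 0.5 h and 4 h after administration in the MES or scMet test. Protection was recorded as animals protected over animals tested. Neurotoxicity was recorded as motor impairment or sedation, as animals affected over animals tested.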

[3] = test system: Rattus norvegicus; experiment: Neurotoxicity in pilocarpine-induced status epilepticus Sprague-Dawley albino rat model assessed as minimal motor impairment at 100 mg/kg, ip after 1 hr by rotarod test; type: toxicity, organism-based; set-up: dose 100 mg/kg, route intraperitoneal; details: in vivo
[4] = test system: Rattus norvegicus; experiment: Anticonvulsant activity in Sprague-Dawley albino rat assessed as protection against maximal electroshock-induced seizures at 30 mg/kg, po after 4 hrs; type: functional, organism-based; set-up: dose 30 mg/kg
Procedure, shortened: (§2)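 Rats dosed orally. Anti-MES protection was scored as animals protected over animals tested at each time after dosing. Neurotoxicity was scored as motor impairment or sedation, as animals affected over animals tested.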

[5] = test system: Mus musculus; experiment: Anticonvulsant activity in albino CF1 mouse assessed as protection against subcutaneous metrazol-induced seizures at 30 mg/kg, ip after 0.5 hrs; type: functional, organism-based; set-up: dose 30 mg/kg; procedure, shortened: as §1
[6] = test system: Rattus norvegicus; experiment: Anticonvulsant activity in Sprague-Dawley albino rat assessed as protection against maximal electroshock-induced seizures at 30 mg/kg, po after 1 hr; type: functional, organism-based; set-up: dose 30 mg/kg; procedure, shortened: as §2
[7] = test system: Mus musculus; experiment: Anticonvulsant activity in albino CF1 mouse assessed as protection against subcutaneous metrazol-induced seizures at 300 mg/kg, ip after 4 hrs; type: functional, organism-based; set-up: dose 300 mg/kg; procedure, shortened: as §1
[8] = test system: Rattus norvegicus; experiment: Neurotoxicity in pilocarpine-induced status epilepticus Sprague-Dawley albino rat model assessed as minimal motor impairment at 100 mg/kg, ip after 2 hrs by rotarod test; type: toxicity, organism-based; set-up: dose 100 mg/kg, route intraperitoneal; details: in vivo
[9] = test system: Mus musculus; experiment: Anticonvulsant activity in albino CF1 mouse assessed as protection against maximal electroshock-induced seizures at 30 mg/kg, ip after 0.5 hrs; type: functional, organism-based; set-up: dose 30 mg/kg; procedure, shortened: as §1
[10] = test system: Rattus norvegicus; experiment: Anticonvulsant activity in po dosed Sprague-Dawley albino rat assessed as protection against subcutaneous metrazol-induced seizures; type: functional
Procedure, shortened: (§3)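 Quantitative testing: rats dosed orally or ip in MES and scMet tests, and mice dosed ip, including the 6 Hz (32 mA) psychomotor seizure test. ED50 and TD50 were reported in mg/kg with ranges in parentheses. Protective index was calculated as TD50/ED50.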

[11] = test system: Rattus norvegicus; experiment: Neurotoxicity in pilocarpine-induced status epilepticus Sprague-Dawley albino rat model assessed as minimal motor impairment at 100 mg/kg, ip after 0.5 hrs by rotarod test; type: toxicity, organism-based; set-up: dose 100 mg/kg, route intraperitoneal; details: in vivo
[12] = test system: Rattus norvegicus; experiment: Anticonvulsant activity in Sprague-Dawley albino rat assessed as protection against maximal electroshock-induced seizures at 30 mg/kg, po after 2 hrs; type: functional, organism-based; set-up: dose 30 mg/kg; procedure, shortened: as §2
[13] = test system: Rattus norvegicus; experiment: Anticonvulsant activity in Sprague-Dawley albino rat assessed as protection against maximal electroshock-induced seizures at 30 mg/kg, po after 15 mins; type: functional, organism-based; set-up: dose 30 mg/kg; procedure, shortened: as §2
[14] = test system: Rattus norvegicus; experiment: Anticonvulsant activity in Sprague-Dawley albino rat assessed as protection against maximal electroshock-induced seizures at 100 mg/kg, po after 30 mins; type: functional, organism-based; set-up: dose 100 mg/kg; procedure, shortened: as §2
[15] = test system: Mus musculus; experiment: Anticonvulsant activity in albino CF1 mouse assessed as protection against maximal electroshock-induced seizures at 300 mg/kg, ip after 0.5 hrs; type: functional, organism-based; set-up: dose 300 mg/kg; procedure, shortened: as §1
[16] = test system: Mus musculus; experiment: Anticonvulsant activity in albino CF1 mouse assessed as protection against subcutaneous metrazol-induced seizures at 30 mg/kg, ip after 4 hrs; type: functional, organism-based; set-up: dose 30 mg/kg; procedure, shortened: as §1
[17] = test system: Mus musculus; experiment: Anticonvulsant activity in albino CF1 mouse assessed as protection against subcutaneous metrazol-induced seizures at 100 mg/kg, ip after 4 hrs; type: functional, organism-based; set-up: dose 100 mg/kg; procedure, shortened: as §1
[18] = test system: Mus musculus; experiment: Anticonvulsant activity in albino CF1 mouse assessed as protection against subcutaneous metrazol-induced seizures at 100 mg/kg, ip after 0.5 hrs; type: functional, organism-based; set-up: dose 100 mg/kg; procedure, shortened: as §1
[19] = test system: Rattus norvegicus; experiment: Anticonvulsant activity in Sprague-Dawley albino rat assessed as protection against maximal electroshock-induced seizures at 100 mg/kg, po after 4 hrs; type: functional, organism-based; set-up: dose 100 mg/kg; procedure, shortened: as §2
[20] = test system: Rattus norvegicus; experiment: Neurotoxicity in Sprague-Dawley albino rat assessed as minimal motor impairment at 30 mg/kg, po by rotarod test; type: toxicity, organism-based; set-up: dose 30 mg/kg, route oral; details: in vivo; procedure, shortened: as §2
[21] = test system: Rattus norvegicus; experiment: Anticonvulsant activity in po dosed Sprague-Dawley albino rat assessed as protection against maximal electroshock-induced seizures; type: functional; procedure, shortened: as §3
[22] = test system: Mus musculus; experiment: Neurotoxicity in albino CF1 mouse assessed as minimal motor impairment at 100 mg/kg, ip after 4 hrs by rotarod test; type: toxicity, organism-based; set-up: dose 100 mg/kg, route intraperitoneal; details: in vivo; procedure, shortened: as §1
[23] = test system: Mus musculus; experiment: Anticonvulsant activity in albino CF1 mouse assessed as protection against maximal electroshock-induced seizures at 300 mg/kg, ip after 4 hrs; type: functional, organism-based; set-up: dose 300 mg/kg; procedure, shortened: as §1
[24] = test system: Rattus norvegicus; experiment: Neurotoxicity in pilocarpine-induced status epilepticus Sprague-Dawley albino rat model assessed as minimal motor impairment at 300 mg/kg, ip after 2 hrs by rotarod test; type: toxicity, organism-based; set-up: dose 300 mg/kg, route intraperitoneal; details: in vivo
Procedure, shortened: (§4)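 Rat pilocarpine status epilepticus model: test carbamate given at 0 or 30 min after the first observed Racine stage 3 motor seizure, which marks SE onset. Neurotoxicity was scored within the same model.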

[25] = test system: Mus musculus; experiment: Neurotoxicity in albino CF1 mouse assessed as minimal motor impairment at 30 mg/kg, ip after 4 hrs by rotarod test; type: toxicity, organism-based; set-up: dose 30 mg/kg, route intraperitoneal; details: in vivo; procedure, shortened: as §1
[26] = test system: Rattus norvegicus; experiment: Protective index, ratio of TD50 for po dosed Sprague-Dawley albino rat by rotarod test to ED50 for po dosed Sprague-Dawley albino rat by subcutaneous metrazol seizures test; type: functional
Procedure, shortened: (§5)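 Protective index calculated as TD50/ED50, with TD50 and ED50 taken from the same species and dosing route.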

[27] = test system: Rattus norvegicus; experiment: Neurotoxicity in pilocarpine-induced status epilepticus Sprague-Dawley albino rat model assessed as minimal motor impairment at 300 mg/kg, ip after 1 hr by rotarod test; type: toxicity, organism-based; set-up: dose 300 mg/kg, route intraperitoneal; details: in vivo; procedure, shortened: as §4
[28] = test system: Mus musculus; experiment: Anticonvulsant activity in albino CF1 mouse assessed as protection against maximal electroshock-induced seizures at 100 mg/kg, ip after 4 hrs; type: functional, organism-based; set-up: dose 100 mg/kg; procedure, shortened: as §1
[29] = test system: Mus musculus; experiment: Anticonvulsant activity in albino CF1 mouse assessed as protection against maximal electroshock-induced seizures at 30 mg/kg, ip after 4 hrs; type: functional, organism-based; set-up: dose 30 mg/kg; procedure, shortened: as §1
[30] = test system: Rattus norvegicus; experiment: Neurotoxicity in pilocarpine-induced status epilepticus Sprague-Dawley albino rat model assessed as minimal motor impairment at 300 mg/kg, ip after 0.5 hrs by rotarod test; type: toxicity, organism-based; set-up: dose 300 mg/kg, route intraperitoneal; details: in vivo; procedure, shortened: as §4
[31] = test system: Rattus norvegicus; experiment: Neurotoxicity in pilocarpine-induced status epilepticus Sprague-Dawley albino rat model assessed as minimal motor impairment at 300 mg/kg, ip after 0.25 hr by rotarod test; type: toxicity, organism-based; set-up: dose 300 mg/kg, route intraperitoneal; details: in vivo; procedure, shortened: as §4
[32] = test system: Rattus norvegicus; experiment: Neurotoxicity in Sprague-Dawley albino rat assessed as minimal motor impairment at 100 mg/kg, po by rotarod test; type: toxicity, organism-based; set-up: dose 100 mg/kg, route oral; details: in vivo; procedure, shortened: as §2
[33] = test system: Mus musculus; experiment: Neurotoxicity in albino CF1 mouse assessed as minimal motor impairment at 300 mg/kg, ip after 0.5 hrs by rotarod test; type: toxicity, organism-based; set-up: dose 300 mg/kg, route intraperitoneal; details: in vivo; procedure, shortened: as §1
[34] = test system: Mus musculus; experiment: Neurotoxicity in albino CF1 mouse assessed as minimal motor impairment at 30 mg/kg, ip after 0.5 hrs by rotarod test; type: toxicity, organism-based; set-up: dose 30 mg/kg, route intraperitoneal; details: in vivo; procedure, shortened: as §1
[35] = Neurotoxicity in po dosed Sprague-Dawley albino rat assessed as minimal motor impairment by rotarod test; type: toxicity, organism-based; details: in vivo
Procedure, shortened: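 Rats dosed orally; 4 rats per time point after dosing. Neurotoxicity was scored as motor impairment or sedation and reported as number of animals affected over number tested.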

[36] = test system: Mus musculus; experiment: Anticonvulsant activity in albino CF1 mouse assessed as protection against maximal electroshock-induced seizures at 100 mg/kg, ip after 0.5 hrs; type: functional, organism-based; set-up: dose 100 mg/kg; procedure, shortened: as §1
[37] = test system: Rattus norvegicus; experiment: Anticonvulsant activity in Sprague-Dawley albino rat assessed as protection against maximal electroshock-induced seizures at 30 mg/kg, po after 30 mins; type: functional, organism-based; set-up: dose 30 mg/kg; procedure, shortened: as §2
[38] = test system: Rattus norvegicus; experiment: Protective index, ratio of TD50 for po dosed Sprague-Dawley albino rat by rotarod test to ED50 for po dosed Sprague-Dawley albino rat by maximal electroshock seizures test; type: functional; procedure, shortened: as §5
[39] = test system: Mus musculus; experiment: Neurotoxicity in albino CF1 mouse assessed as minimal motor impairment at 300 mg/kg, ip after 4 hrs by rotarod test; type: toxicity, organism-based; set-up: dose 300 mg/kg, route intraperitoneal; details: in vivo; procedure, shortened: as §1
[40] = test system: Rattus norvegicus; experiment: Neurotoxicity in pilocarpine-induced status epilepticus Sprague-Dawley albino rat model assessed as minimal motor impairment at 300 mg/kg, ip after 4 hrs by rotarod test; type: toxicity, organism-based; set-up: dose 300 mg/kg, route intraperitoneal; details: in vivo; procedure, shortened: as §4

For `CCCC(CCC)COC(N)=O`, the Activity [1] was “Non-toxic”, the Activity [2] was “Active” and the Activity [3] was “Non-toxic”. For the same compound, the Activity [4] was “inactive”, the Activity [5] was “inactive” and the Activity [6] was “inactive”. For the same compound, the Activity [7] was “Active”, the Activity [8] was “Non-toxic” and the Activity [9] was “inactive”. The ED50 [10] was greater than 125 mg/kg, the Activity [11] was “Non-toxic” and the Activity [12] was “inactive”. The Activity [13] was “inactive”, the Activity [14] was “Active” and the Activity [15] was “Active”. The Activity [16] was “inactive”, the Activity [17] was “inactive” and the Activity [18] was “inactive”. For the same compound, the Activity [19] was “inactive”, the Activity [20] was “Non-toxic” and the ED50 [21] was 35 mg/kg. The Activity [22] was “Non-toxic”, the Activity [23] was “Active” and the Activity [24] was “Toxic”. The Activity [25] was “Non-toxic”, the “Ratio TD50/ED50” value [26] was greater than 4 and the Activity [27] was “Toxic”. The Activity [28] was “inactive”, the Activity [29] was “inactive” and the Activity [30] was “Toxic”. The Activity [31] was “Toxic”, the Activity [32] was “Non-toxic” and the Activity [33] was “Toxic”. For the same compound, the Activity [34] was “Non-toxic”, the TD50 [35] was greater than 500 mg/kg and the Activity [36] was “Active”. The Activity [37] was “inactive”, the “Ratio TD50/ED50” value [38] was greater than 14 and the Activity [39] was “Toxic”. The Activity [40] was “Toxic”.
